Data reported in ChEMBL document CHEMBL1124959, “Synthesis of peptidyl fluoromethyl ketones and peptidyl alpha-keto esters as inhibitors of porcine pancreatic elastase, human neutrophil elastase, and rat and human neutrophil cathepsin G” (J Med Chem, 1990).
Peptide text beside a SMILES is read from it. * marks the point of attachment. Dansyl = CN(C)c1cccc2c(S(=O)(=O)*)cccc12; MeOSuc = COC(=O)CCC(=O)*; Cbz = O=C(OCc1ccccc1)*; Boc = CC(C)(C)OC(=O)*; CF3 = FC(F)(F)*

Tests used:
Chymotrypsinogen B = Chymotrypsinogen B (Homo sapiens, UniProt P17538); assay: Binding affinity against alpha-chymotrypsin
Sequence of Chymotrypsinogen B (P17538 34-164 limits assumed, other chains not shown): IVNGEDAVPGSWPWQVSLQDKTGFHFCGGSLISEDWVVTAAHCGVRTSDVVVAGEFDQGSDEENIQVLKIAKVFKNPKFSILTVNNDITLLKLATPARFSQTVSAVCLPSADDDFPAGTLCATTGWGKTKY
Sequence of Chymotrypsinogen B (P17538 167-263 limits assumed, other chains not shown): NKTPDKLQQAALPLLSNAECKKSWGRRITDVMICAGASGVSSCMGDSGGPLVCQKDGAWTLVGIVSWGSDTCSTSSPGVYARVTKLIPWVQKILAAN

Pancreatic elastase [1] = biological target: T1, Pancreatic elastase (Sus scrofa, UniProt P08419+P00772); assay: Binding affinity for porcine Elastase; assay type: protein assay
How it was run: (§1)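 Porcine pancreatic elastase was followed spectrophotometrically at 410 nm, 37 °C, with Suc-Ala-Pro-Ala-p-nitroanilide in pH 8.0 buffer (0.1 M NaCl, 0.01 M HEPES, 0.01 M Tris, 0.1% PEG 6000). Paired runs were done: enzyme added last, or enzyme preincubated with inhibitor before substrate. Only data up to 10% substrate consumption were used. K_i* came from steady-state rates fitted to competitive inhibition.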

Cathepsin G = biological target: T2, Cathepsin G (Homo sapiens, UniProt P08311); assay: Binding affinity against human Cathepsin G
T2 sequence (P08311 whole entry): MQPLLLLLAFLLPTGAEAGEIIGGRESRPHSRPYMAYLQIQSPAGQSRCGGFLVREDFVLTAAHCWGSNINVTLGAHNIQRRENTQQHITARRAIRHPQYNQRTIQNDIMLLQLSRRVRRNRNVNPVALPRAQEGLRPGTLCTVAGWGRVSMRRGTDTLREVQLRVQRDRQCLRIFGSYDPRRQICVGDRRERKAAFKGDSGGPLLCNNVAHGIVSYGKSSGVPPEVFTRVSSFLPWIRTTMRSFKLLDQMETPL
How it was run: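 Cathepsin G came from neutrophil granule extracts of sputum or, for rat, peritoneal lavage, extracted in 1 M NaCl/0.1% Brij 35 acetate buffer, pH 5.5. K_i = [I]/(v0/v1 − 1), using equilibrium velocity when binding was slow.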

Neutrophil elastase [2] = biological target: T3, Neutrophil elastase (Homo sapiens, UniProt P08246); assay: Binding affinity against human Neutrophil Elastase
T3 sequence (P08246 whole entry): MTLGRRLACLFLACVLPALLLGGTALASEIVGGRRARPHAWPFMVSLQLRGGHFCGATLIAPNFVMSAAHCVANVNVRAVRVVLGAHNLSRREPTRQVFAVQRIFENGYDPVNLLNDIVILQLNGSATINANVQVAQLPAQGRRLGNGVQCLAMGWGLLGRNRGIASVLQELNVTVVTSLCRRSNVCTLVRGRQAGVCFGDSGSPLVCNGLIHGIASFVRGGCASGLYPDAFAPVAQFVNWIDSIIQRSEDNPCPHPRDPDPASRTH
How it was run: (§2)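 Human neutrophil elastase purified from purulent sputum. Activity was read at 410 nm (p-nitroaniline) at 37 °C with MeO-Suc-Ala-Ala-Pro-Val-p-nitroanilide in 0.1 M NaCl, 0.01 M HEPES, 0.01 M Tris, 0.1% PEG 6000, pH 8.0, 1.25% DMSO. Paired assays were run, one adding enzyme last and one preincubating enzyme with inhibitor. Data were limited to ≤10% substrate use. Steady-state K_i* came from the competitive inhibition equation.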

Pancreatic elastase [3] = biological target: T1, Pancreatic elastase; assay: Binding affinity against porcine pancreatic Elastase; assay type: protein assay; how it was run: as §1
Neutrophil elastase [4] = biological target: T3, Neutrophil elastase; assay: Binding affinity against human leukocyte Elastase
Neutrophil elastase [5] = biological target: T3, Neutrophil elastase; assay: Binding affinity against human Elastase for less active diasteriomer; how it was run: as §2
Neutrophil elastase [6] = biological target: T3, Neutrophil elastase; assay: Binding affinity against human Elastase for more active diasteriomer

Compound: COC(=O)CCC(=O)N[C@@H](C)C(=O)N[C@@H](C)C(=O)N1CCC[C@H]1C(=O)N[C@@H](Cc1ccccc1)C(=O)C(=O)OC
- Ki (Chymotrypsinogen B): 79 nM

Compound: COC(=O)CCC(=O)NCCCC[C@H](NS(=O)(=O)C12CC3CC(CC(C3)C1)C2)C(=O)N1CCC[C@H]1C(=O)N[C@H](C(=O)C(F)(F)F)C(C)C
- Ki (Pancreatic elastase [1]): 15 nM

Compound: COC(=O)CCC(=O)N[C@H](C(=O)N1CCC[C@H]1C(=O)N[C@@H](Cc1ccccc1)C(=O)C(=O)OC)C(C)C
- Ki (Cathepsin G): 1100 nM

Compound: CCOC(=O)C(=O)[C@H](C)NC(=O)[C@H](C)NC(=O)[C@H](C)NC(=O)[C@H](C)NC(=O)OCc1ccccc1
- Ki (Pancreatic elastase [1]): 140 nM

Compound: COC(=O)C(=O)[C@H](C)NC(=O)[C@@H]1CCCN1C(=O)[C@H](C)NC(=O)[C@@H]1CCCN1C(C)=O
- Ki (Pancreatic elastase [1]): 29 nM

Compound: COC(=O)CCC(=O)N[C@H](Cc1ccccc1)C(=O)N1CCC[C@H]1C(=O)N[C@H](C(=O)C(F)(F)F)C(C)C
- Ki (Pancreatic elastase [1]): 28000 nM

Compound: CC(=O)N1CCC[C@H]1C(=O)N[C@@H](C)C(=O)N1CCC[C@H]1C(=O)N[C@@H](C)C(=O)C(=O)O
- Ki (Neutrophil elastase [2]): 66000 nM
- Ki (Pancreatic elastase [3]): 690 nM

Compound: CCOC(=O)C(F)(F)C(=O)[C@@H](NC(=O)[C@@H]1CCCN1C(=O)[C@H](C)NC(=O)[C@H](C)NC(=O)CCC(=O)OC)C(C)C
- Ki (Pancreatic elastase [1]): 9900 nM

Compound: COC(=O)CCC(=O)N[C@@H](C)C(=O)N[C@@H](C)C(=O)N1CCC[C@H]1C(=O)N[C@H](C(=O)C(=O)OC)C(C)C
- Ki (Pancreatic elastase [1]): 680 nM

Compound: CC(=O)N[C@@H](C)C(=O)N[C@@H](C)C(=O)N1CCC[C@H]1C(=O)N[C@@H](C)C(=O)C(F)(F)F (Ac-AAPA-CF3)
- Ki (Cathepsin G): > 800000 nM
- Ki (Pancreatic elastase [1]): 150 nM

Compound: CC(=O)N1CCC[C@H]1C(=O)N[C@@H](C)C(=O)N1CCC[C@H]1C(=O)N[C@@H](C)C(=O)C(F)(F)F (Ac-PAPA-CF3)
- Ki (Pancreatic elastase [1]): 240 nM

Compound: CC(=O)N1CCC[C@H]1C(=O)N[C@@H](C)C(=O)N1CCC[C@H]1C(=O)N[C@@H](C)C=O (Ac-PAPA-aldehyde)
- Ki (Pancreatic elastase [3]): 800 nM

Compound: CC(C)[C@H](NC(=O)[C@@H]1CCCN1C(=O)[C@H](C)NC(=O)[C@H](C)NC(=O)OC(C)(C)C)C(=O)C(F)(F)F (Boc-AAPV-CF3)
- Ki (Pancreatic elastase [1]): 32 nM

Compound: CC(C)[C@H](NC(=O)[C@@H]1CCCN1C(=O)[C@H](Cc1ccccc1)NC(=O)OC(C)(C)C)C(=O)C(F)(F)F (Boc-Phe-Pro-Val-CF3)
- Ki (Pancreatic elastase [1]): 1800 nM

Compound: CC(C)[C@H](NC(=O)[C@H](CCCCNC(=O)OCc1ccccc1)NC(=O)OCc1ccccc1)C(=O)N1CCC[C@H]1C(=O)N[C@H](C(=O)C(F)(F)F)C(C)C (Cbz-K(Cbz)VPV-CF3)
- Ki (Neutrophil elastase [4]): < 0.1 nM

Compound: CC(C)[C@H](NC(=O)[C@@H]1CCCN1C(=O)[C@H](C)NC(=O)[C@H](C)NS(=O)(=O)c1cccc2c(N(C)C)cccc12)C(=O)C(F)(F)F (Dansyl-AAPV-CF3)
- Ki (Cathepsin G): > 600000 nM
- Ki (Neutrophil elastase [5]): 110 nM
- Ki (Neutrophil elastase [6]): 6.3 nM
- Ki (Pancreatic elastase [1]): 88 nM

Compound: COC(=O)CCC(=O)N[C@@H](C)C(=O)N[C@@H](C)C(=O)N1CCC[C@H]1C(=O)N[C@@H](Cc1ccccc1)C(=O)C(F)(F)F (MeOSuc-AAPF-CF3)
- Ki (Chymotrypsinogen B): 17 nM

Compound: COC(=O)CCC(=O)N[C@@H](C)C(=O)N[C@@H](C)C(=O)N1CCC[C@H]1C(=O)N[C@H](C(=O)C(F)(F)F)C(C)C (MeOSuc-AAPV-CF3)
- Ki (Pancreatic elastase [1]): 33 nM

Compound: COC(=O)CCC(=O)N[C@H](C(=O)N1CCC[C@H]1C(=O)N[C@@H](Cc1ccccc1)C(=O)C(F)(F)F)C(C)C (MeOSuc-Val-Pro-Phe-CF3)
- Ki (Cathepsin G): 3000 nM
